2 compounds from ChEMBL document CHEMBL1125366, “Low molecular weight, non-peptide fibrinogen receptor antagonists” (J Med Chem, 1992) can be followed below.

Assay [1] is described as follows: Inhibition of platelet aggregation in human-platelet rich plasma(h-PRP) induced by adenosine 5'-diphosphate-(ADP). It counts as functional. The method in brief:
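Citrated human PRP with serial inhibitor dilutions; aggregation triggered by 10 μM ADP (final) and followed as rate of light transmission change in an aggregometer; plasma from at least four donors.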

Assay [2] in a line: Inhibition of platelet aggregation in human-platelet rich plasma(h-PRP) induced by thrombin. It counts as functional. The method in brief:
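Citrated human PRP with serial inhibitor dilutions; aggregation triggered by thrombin at 0.2 unit/mL (final) and followed as rate of light transmission change in an aggregometer; plasma from at least four donors.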

A short description of assay [3]: Inhibition of platelet aggregation in human-platelet rich plasma(h-PRP) induced by collagen. Format: functional. The method in brief: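 Citrated human PRP with serial inhibitor dilutions; aggregation triggered by collagen at 2.5 μg/mL (final) and followed as rate of light transmission change in an aggregometer; plasma from at least four donors.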
In assay [4] the target is T1, Integrin alpha-IIb/beta-3 (Homo sapiens) (UniProt P05106+P08514). In words: (§1) Inhibition of fibrinogen binding to immobilized fibrinogen receptor. It counts as protein-complex assay.
For assay [5], the target named is T1, Integrin alpha-IIb/beta-3 (Homo sapiens). The description is as §1. It counts as protein-complex assay. The arrangement: reference not given here.
Assay [6] has as its target Integrin alpha-V/beta-3 (Homo sapiens) (UniProt P05106+P06756). In words: Inhibition of fibrinogen binding to immobilized vitronectin receptor. It counts as protein-complex assay. Also on record: reference not given here.

Molecules are shown by their SMILES. Peptide text beside a SMILES is read from it.

Regarding `N=C(N)c1cccc(S(=O)(=O)NCCc2ccc(OCC(=O)O)cc2)c1`, the IC50 in assay [1], in assay [2] and in assay [3] was greater than 200 µM in each case. For the same compound, the Ratio in assay [4] was determined as 24.

As for `N=C(N)NCCC[C@H](N)C(=O)NCC(=O)N[C@@H](CC(=O)O)C(=O)N[C@@H](Cc1ccccc1)C(=O)O` (H-RGDF-OH), the Ratio in assay [5] was 0.3; in assay [6], 3.5. Moreover, the IC50 in assay [1] came out at 19 µM; in assay [2], 21 µM; in assay [3] it was 38 µM.

For orientation: IC50 means the midpoint of a concentration-inhibition curve.
